In ChEMBL document CHEMBL4330151, “Antiviral Compounds from Codiaeum peltatum Targeted by a Multi-informative Molecular Networks Approach” (J Nat Prod, 2019):

How the values were obtained:
Chikungunya virus = assay: Antiviral activity against Chikungunya virus Indian Ocean strain 899 infected in African green monkey Vero cells assessed as protection against virus-induced cytopathic effect after 5 days by MTS assay; format: functional, organism-based; details: Indian Ocean strain 899, Vero, 120 h
[1] = Cytotoxicity against African green monkey Vero cells by MTS assay; format: cell-based; details: chlorocebus sabaeus
Outline: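 Uninfected Vero A cells were exposed to the same compound concentrations as the CHIKV antiviral plates and incubated 5 days at 37 °C, 5% CO2. MTS/PMS was added for 1.5 h and absorbance read at 498 nm. OD values were converted to control percentages, and CC50 was obtained by logarithmic interpolation. Values are medians ± absolute deviation of at least three independent assays.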

[2] = Inhibition of DENV2 N-terminal His6-tagged NS5 protein expressed in Escherichia coli using (Poly U) RNA template […] in presence of ATP/Triton-X-100 by picogreen dye based assay; parameters: species or system dengue virus type 2
[3] = Inhibition of DENV2 N-terminal His6-tagged NS5 protein expressed in Escherichia coli using (Poly U) RNA template […] in presence of ATP by picogreen dye based assay; parameters: species or system dengue virus type 2
[4] = Inhibition of GTP-bodipy binding to ZIKV N-terminal His6-tagged NS5 protein expressed in Escherichia coli after 15 mins by fluorescence polarization assay; parameters: species or system Zika virus; details: read-out: Kd(app)
Outline: (§1)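 Buffer was 50 mM Tris pH 7.5, 50 mM NaCl, 0.01% NP40 and 1 mM DTT, with 50 nM GTP-bodipy. NS5 was 300 nM for DENV-2 and 150 nM for ZIKV, with seven compound concentrations in 5% DMSO. Plates were incubated 15 min at room temperature, and fluorescence polarization was read at 485/520 nm after background subtraction. Kdapp was curve-fitted from triplicates in a single experiment.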

[5] = Inhibition of ZIKV N-terminal His6-tagged NS5 protein expressed in Escherichia coli using (Poly U) RNA template […] in presence of ATP by picogreen dye based assay; parameters: species or system Zika virus
[6] = Inhibition of GTP-bodipy binding to DENV2 N-terminal His6-tagged NS5 protein expressed in Escherichia coli after 15 mins by fluorescence polarization assay; parameters: species or system dengue virus type 2; details: read-out: Kd(app); outline: as §1
[7] = Inhibition of ZIKV N-terminal His6-tagged NS5 protein expressed in Escherichia coli using (Poly U) RNA template […] in presence of ATP/Triton-X-100 by picogreen dye based assay; parameters: species or system Zika virus
[8] = Selectivity index, ratio of CC50 for African green monkey Vero cells to EC50 for Chikungunya virus Indian Ocean strain 899 infected in African green monkey Vero cells; format: toxicity; details: read-out: Ratio CC50/EC50
Outline: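 SI is CC50 (Vero) divided by EC50 (CHIKV) from the same 5-day MTS assay. For CC50, uninfected Vero A cells were exposed to the same compound concentrations. CC50 is the concentration reducing viable cells by 50%, by logarithmic interpolation of OD 498 nm control percentages. Median of ≥3 independent assays.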

Compound | EC50 (Chikungunya virus) | CC50 [1] | IC50 [2] | IC50 [3] | Kd [4] | IC50 [5] | Kd [6] | IC50 [7] | selectivity ratio [8]
CC1(C)Oc2c(c(=O)[nH]c3ccccc23)[C@H]2[C@@H](Cl)[C@](C)(O)CC[C@@H]21 | > 288 µM | > 288 µM | – | – | – | – | – | – | –
COc1cc2c(C)c3c(cc2c2cc(O)c(C)cc12)O[C@H]1c2c(cc(O)c4cc(C)c(O)cc24)C(C)(C)C(=O)[C@@]1(OC)O3 | > 86 µM | > 172 µM | > 100 µM | 4.5 µM | > 100 µM | 4.8 µM | > 100 µM | > 100 µM | –
Cn1c(=O)c2c(c3ccccc31)OC(C)(C)[C@H]1CC[C@@](C)(O)[C@H](Cl)[C@H]21 | > 277 µM | > 208 µM | – | > 119 µM | – | > 138 µM | – | – | –
CO[C@]12Oc3c(cc4c(c3C)C(=O)C(=O)c3cc(C)c(O)cc3-4)O[C@H]1c1c(cc(O)c3cc(C)c(O)cc13)C(C)(C)C2=O | > 172 µM | > 172 µM | 67.2 µM | 12.1 µM | 32.1 µM | 8.1 µM | 9.3 µM | 36 µM | –
CC(=O)OCn1c(=O)c2c(c3ccccc31)OC(C)(C)[C@H]1CC[C@@](C)(O)[C@H](Cl)[C@H]21 | > 239 µM | > 239 µM | – | > 119 µM | – | > 138 µM | – | – | –
C=C(C)[C@@]12OC3(c4ccccc4)O[C@@H]1[C@@H]1[C@@H]4O[C@]4(CO)[C@@H](O)[C@@]4(O)[C@@H](C[C@H](C)[C@@H]4OC(=O)c4ccccc4)[C@@]1(O3)[C@](C)(O)[C@@H]2OC(=O)c1ccccc1 | 10 µM | 52 µM | – | > 69 µM | – | > 69 µM | – | – | 5
COc1cc2c3c(cc(O)c2cc1C)C(C)(C)C(=O)[C@@]1(OC)Oc2c(cc4c(cc(OC)c5cc(C)c(O)cc54)c2C)O[C@@H]31 | – | – | > 100 µM | 14.5 µM | > 100 µM | 10.9 µM | > 100 µM | > 100 µM | –
COc1cc2c3c(cc(O)c2cc1C)C(C)(C)C(=O)[C@@]1(OC)Oc2c(cc4c(cc(OC)c5cc(C)c(OC)cc54)c2C)O[C@@H]31 | – | – | > 100 µM | 21.7 µM | > 100 µM | 13.6 µM | > 100 µM | > 100 µM | –
Cn1c2c(c(=O)c3ccccc31)[C@H]1[C@@H](Cl)[C@](C)(O)CC[C@@H]1C(C)(C)O2 | > 277 µM | > 277 µM | – | – | – | – | – | – | –
COc1cc2c3c(cc(O)c2cc1C)C(C)(C)C(=O)[C@]1(OC)Oc2c(cc4c(cc(OC)c5cc(C)c(OC)cc54)c2C)O[C@@H]31 | – | – | > 100 µM | 17.8 µM | > 100 µM | 12.7 µM | > 100 µM | > 100 µM | –
C=C(C)[C@@]12OC3(c4ccccc4)O[C@@]4([C@H]([C@H]1O)[C@@H]1O[C@]1(CO)[C@@H](O)[C@@]1(O)[C@H]4C[C@H](C)[C@@H]1OC(=O)c1ccccc1)[C@](C)(O3)[C@@H]2OC(=O)c1ccccc1 | 4.4 µM | 49 µM | – | > 69 µM | – | > 69 µM | – | – | 11
COc1cc2c(C)c3c(cc2c2cc(O)c(C)cc12)O[C@H]1c2c(cc(O)c4cc(C)c(O)cc24)C(C)(C)C(=O)[C@]1(OC)O3 | > 172 µM | > 129 µM | > 100 µM | 9.1 µM | > 100 µM | 8.1 µM | > 100 µM | > 100 µM | –
Nc1ncnc2c1ncn2[C@@H]1O[C@H](COP(=O)(O)OP(=O)(O)OP(=O)(O)O)C[C@H]1O | – | – | – | 0.07 µM | – | 0.14 µM | – | – | –
